Measurements of several laboratories.
PIK3CG: Phosphatidylinositol 4,5-bisphosphate 3-kinase catalytic subunit gamma isoform (PIK3CG, Homo sapiens, UniProt P48736)
PTGS2: Prostaglandin G/H synthase 2 (PTGS2, Homo sapiens, UniProt P35354)
Inositol-tetrakisphosphate 1-kinase: Inositol-tetrakisphosphate 1-kinase (Homo sapiens, UniProt Q13572)
CHRM3: Muscarinic acetylcholine receptor M3 (CHRM3, Homo sapiens, UniProt P20309)

Cc1cccc(N=C2C(=O)N(Cc3cccc(Cl)c3)c3ccccc32)c1
IC50 (PIK3CG; enzyme activity, inhibitor, ADP detection): 0.96 nM

CN(C)C(=O)c1cc2cnc(Nc3ccc(-c4cccc5c(=O)cc(N6CCOCC6)oc45)c(F)c3)nc2n1C1CCCC1
IC50 (PIK3CG; enzyme activity, inhibitor, radiometric): > 10000 nM

NS(=O)(=O)c1ccc(-n2nc(C(=O)NN=Cc3ccc(O)cc3)cc2-c2ccccc2)cc1
IC50 (PTGS2; enzyme activity, inhibitor): 1420 nM

O=C1C(=Nc2ccccc2I)c2ccccc2N1Cc1ccc([N+](=O)[O-])cc1
IC50 (PIK3CG; enzyme activity, inhibitor, ADP detection): 1.52 nM

CN(C)C(=O)c1cc2cnc(Nc3cncc(-c4cccc5c(=O)cc(N6CCOCC6)oc45)c3)nc2n1C1CCCC1
IC50 (PIK3CG; enzyme activity, inhibitor, radiometric): 6110 nM

Nc1ncnc2c1ncn2[C@@H]1O[C@H](CO)[C@@H](O)[C@@H]1F
IC50 (Inositol-tetrakisphosphate 1-kinase; enzyme activity, inhibitor, ADP detection): 3700 nM

COc1nc2ccc(Br)cc2cc1[C@@H](c1ccccc1)[C@@](O)(CCN(C)C)c1cccc2ccccc12
IC50 (Retinal dehydrogenase 2 (ALDH1A2, Homo sapiens, UniProt O94788); enzyme activity, inhibitor, fluorescence; 15 min, pH 7.5): < 10000 nM

O=C(CCNC(=O)CNC(=O)CC(c1ccccc1)(c1ccccc1)c1ccccc1)NCC1CCN(Cc2ccc(F)cc2)CC1
IC50 (CHRM3; ligand displacement, radioligand; cell membranes): 15100 nM

O=C1C(=Nc2ccccc2I)c2ccccc2N1Cc1ccc(Br)cc1
IC50 (PIK3CG; enzyme activity, inhibitor, ADP detection): 5.8 nM

CN(C)C(=O)c1cc2cnc(Nc3ccc4c(=O)cc(N5CCNCC5)oc4c3)nc2n1C1CCCC1
IC50 (PIK3CG; enzyme activity, inhibitor, radiometric): 6930 nM

NS(=O)(=O)c1ccc(-n2nc(-c3nnc(S)o3)cc2-c2ccccc2)cc1
IC50 (PTGS2; enzyme activity, inhibitor): 3730 nM

Nc1ncnc2c1ncn2[C@@H]1O[C@H](CO)C[C@H]1O
IC50 (Inositol-tetrakisphosphate 1-kinase; enzyme activity, inhibitor, ADP detection): 2400 nM

C=C(F)C(=O)N1CCN(c2nc(OC[C@@H]3CCCN3C)nc3c2CCN(c2cccc4cccc(Cl)c24)C3)C[C@@H]1CC#N
IC50 (GTPase NRas (NRAS, Homo sapiens, UniProt P01111, C181S/C186S/G12C); enzyme activity, inhibitor): 747 nM

O=C1C(=Nc2ccc(Cl)cc2)c2ccccc2N1Cc1ccc([N+](=O)[O-])cc1
IC50 (PIK3CG; enzyme activity, inhibitor, ADP detection): 1.2 nM

CN(C)C(=O)c1cc2cnc(Nc3ccc(-c4cccc5c(=O)cc(N6CCNCC6)oc45)cc3)nc2n1C1CCCC1
IC50 (PIK3CG; enzyme activity, inhibitor, radiometric): > 10000 nM

COc1cc(C=NNC(=O)c2cc(-c3ccccc3)n(-c3ccc(S(N)(=O)=O)cc3)n2)cc(OC)c1OC
IC50 (PTGS2; enzyme activity, inhibitor): 2690 nM

Nc1ncnc2c1ncn2C1CCCO1 (centres unmarked)
IC50 (Inositol-tetrakisphosphate 1-kinase; enzyme activity, inhibitor): 1000 nM

O=C1C(=Nc2ccccc2I)c2ccccc2N1Cc1cccc(Cl)c1
IC50 (PIK3CG; enzyme activity, inhibitor, ADP detection): 4.07 nM

CN(C)C(=O)c1cc2cnc(Nc3cccc4c(=O)cc(N5CCOCC5)oc34)nc2n1C1CCCC1
IC50 (PIK3CG; enzyme activity, inhibitor, radiometric): 1420 nM

O=C1C(=Nc2ccc(Cl)cc2Br)c2ccccc2N1Cc1ccc([N+](=O)[O-])cc1
IC50 (PIK3CG; enzyme activity, inhibitor, ADP detection): 2.89 nM

CN(C)C(=O)c1cc2cnc(Nc3ccc(-c4cccc5c(=O)cc(N6CCOCC6)oc45)cn3)nc2n1C1CCCC1
IC50 (PIK3CG; enzyme activity, inhibitor, radiometric): > 10000 nM

Nc1ncnc2c1ncn2C1CCCC1
IC50 (Inositol-tetrakisphosphate 1-kinase; enzyme activity, inhibitor, ADP detection): 78 nM

COc1ccc(C=NNC(=O)c2cc(-c3ccccc3)n(-c3ccc(S(N)(=O)=O)cc3)n2)cc1OC
IC50 (PTGS2; enzyme activity, inhibitor): 4610 nM

COc1ccc(-c2oc3cc(Nc4ncc5cc(C(=O)N(C)C)n(C6CCCC6)c5n4)ccc3c(=O)c2F)cc1
IC50 (PIK3CG; enzyme activity, inhibitor, radiometric): > 10000 nM

C=CCN1C(=O)C(=Nc2cccc(C)c2)c2ccccc21
IC50 (PIK3CG; enzyme activity, inhibitor, ADP detection): 24.3 nM

CN(C)C(=O)c1cc2cnc(Nc3cccc(-c4cccc5c(=O)cc(N6CCOCC6)oc45)c3)nc2n1C1CCCC1
IC50 (PIK3CG; enzyme activity, inhibitor, radiometric): 6040 nM

O=C(CCNC(=O)CNC(=O)CC(c1ccccc1)(c1ccccc1)c1ccccc1)NC[C@H]1CCCN(Cc2ccc(F)cc2)C1
IC50 (CHRM3; ligand displacement, radioligand; cell membranes): 400 nM

FC(F)(F)CN1CC(n2cc(Oc3ccn4nc(Cl)cc4n3)cn2)C1
IC50 (Very long chain fatty acid elongase 7 (Homo sapiens, UniProt A1L3X0); enzyme activity, inhibitor): > 99000 nM

c1ccc(COc2[nH]cnc3ncnc2-3)cc1
IC50 (Inositol-tetrakisphosphate 1-kinase; enzyme activity, inhibitor, ADP detection): 2900 nM

Cc1cccc(N=C2C(=O)N(Cc3ccc(Br)cc3)c3ccccc32)c1
IC50 (PIK3CG; enzyme activity, inhibitor, ADP detection): 9.8 nM

NS(=O)(=O)c1ccc(-n2nc(C(=O)NN3C(=O)CCC3=O)cc2-c2ccccc2)cc1
IC50 (PTGS2; enzyme activity, inhibitor): 3630 nM

Nc1ncnc2c1cnn2C1CCCCC1
IC50 (Inositol-tetrakisphosphate 1-kinase; enzyme activity, inhibitor, ADP detection): 440 nM
